Converted amounts (≈) assume the structure as drawn.
Legend:
[1] = Aqueous solubility of the compound in water at pH 7 by HPLC analysis; assay type: physicochemical
In short: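 Solubility measured in water at pH 7 and 20 °C, quantified by HPLC.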

[2] = test system: Mycobacterium tuberculosis; test: Antituberculosis activity against Mycobacterium tuberculosis H37Rv under aerobic conditions by microplate alamar blue assay; assay type: functional
[3] = test system: Mycobacterium tuberculosis; test: Antituberculosis activity against Mycobacterium tuberculosis H37Rv under anaerobic conditions by fluorescence based low-oxygen-recovery assay; assay type: functional
[4] = Metabolic stability in human liver microsomes at 1 uM measured as compound remaining after 1 hr by LC/MS/MS analysis; assay type: ADME, Microsome; conditions: read-out: Stability
[5] = Metabolic stability in CD1 mouse liver microsomes at 1 uM measured as compound remaining after 1 hr by LC/MS/MS analysis; assay type: ADME, Microsome; conditions: read-out: Stability
[6] = test system: Mycobacterium tuberculosis; test: Antituberculosis activity against Mycobacterium tuberculosis H37Rv infected in BALB/c mouse acute infection model assessed as fold reduction in bacterial CFU in lungs at 100 mg/kg, po administered for 5 days a week for 3 weeks beginning on day 11 postinfection relative to PA-824; assay type: functional
In short: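 Mice with acute M. tb infection dosed orally at 100 mg/kg daily, 5 days each week, standard 3 week assay. Lung CFUs counted. Value is the fold CFU decrease for the compound divided by the fold CFU decrease for the internal reference standard run in the same experiment.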

[7] = Stability of the compound in antimycobacterial activity assay condition assessed as parent compound level; assay type: ADME
[8] = AUC (0 to infinity) in plasma of CD1 mouse at 40 mg/kg, po; assay type: ADME, organism-based; parameters: time infinity, dose 40 mg/kg, route oral
In short: (§1)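 Mice given a single oral dose of 40 mg/kg; drug levels followed over time in plasma and lung tissue to derive half-life, Cmax and AUC for each matrix.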

[9] = Cmax in plasma of CD1 mouse at 40 mg/kg, po; assay type: ADME, organism-based; parameters: dose 40 mg/kg, route oral; in short: as §1
[10] = Half life in plasma of CD1 mouse at 40 mg/kg, po; assay type: ADME, organism-based; parameters: dose 40 mg/kg, route oral
[11] = AUC (0 to infinity) in lung of CD1 mouse at 40 mg/kg, po; assay type: ADME, organism-based; parameters: time infinity, dose 40 mg/kg, route oral; in short: as §1
[12] = Cmax in lung of CD1 mouse at 40 mg/kg, po; assay type: ADME, organism-based; parameters: dose 40 mg/kg, route oral; in short: as §1
[13] = Half life in the lung of CD1 mouse at 40 mg/kg, po; assay type: ADME, organism-based; parameters: dose 40 mg/kg, route oral; in short: as §1
[14] = Ratio of AUC (0 to infinity) in lung of CD1 mouse to AUC (0 to infinity) in plasma of CD1 mouse at 40 mg/kg, po; assay type: ADME, organism-based; parameters: dose 40 mg/kg, route oral; conditions: read-out: Ratio AUC

Compound	solubility [1] [µg/mL]	MIC [2] [µM]	MIC [3] [µM]	other results
O=[N+]([O-])c1cn2c(n1)OC[C@@H](OCc1ccc(OCc3ccccc3)cc1)C2	0.76 (≈ 1.99 µM)	0.025 (≈ 0.00953 µg/mL)	1.3 (≈ 0.496 µg/mL)	remaining at 1 h, 1 µM [4]: 59%; remaining at 1 h, 1 µM [5]: 44%
O=[N+]([O-])c1cn2c(n1)OC[C@@H](OCc1ccc(C(F)(F)F)cn1)C2	188 (≈ 546 µM)	1.5 (≈ 0.516 µg/mL)	22 (≈ 7.57 µg/mL)	–
O=[N+]([O-])c1cn2c(n1)OC[C@@H](OCc1ccc(C(F)(F)F)nc1)C2	68 (≈ 198 µM)	3 (≈ 1.03 µg/mL)	50 (≈ 17.2 µg/mL)	–
O=[N+]([O-])c1cn2c(n1)OC[C@@H](OCCCc1ccc(OC(F)(F)F)cc1)C2	11 (≈ 28.4 µM)	0.22 (≈ 0.0852 µg/mL)	3.2 (≈ 1.24 µg/mL)	–
O=[N+]([O-])c1cn2c(n1)OC[C@@H](OCCCc1ccc(C(F)(F)F)nc1)C2	168 (≈ 451 µM)	0.51 (≈ 0.19 µg/mL)	12 (≈ 4.47 µg/mL)	–
O=[N+]([O-])c1cn2c(n1)OC[C@@H](OCCOc1ccc(OC(F)(F)F)cc1)C2	50 (≈ 128 µM)	0.04 (≈ 0.0156 µg/mL)	5.1 (≈ 1.99 µg/mL)	remaining at 1 h, 1 µM [4]: 85%; remaining at 1 h, 1 µM [5]: 66%; fold change (FC) [6]: 1.3
O=[N+]([O-])c1cn2c(n1)OC[C@@H](OCCOc1ccc(C(F)(F)F)cn1)C2	42 (≈ 112 µM)	0.38 (≈ 0.142 µg/mL)	26 (≈ 9.73 µg/mL)	–
O=[N+]([O-])c1cn2c(n1)OC[C@@H](OCCOc1ccc(C(F)(F)F)nc1)C2	58 (≈ 155 µM)	0.79 (≈ 0.296 µg/mL)	59 (≈ 22.1 µg/mL)	–
O=[N+]([O-])c1cn2c(n1)OC[C@@H](OC/C=C/c1ccc(OC(F)(F)F)cc1)C2	1.5 (≈ 3.89 µM)	0.05 (≈ 0.0193 µg/mL)	4.3 (≈ 1.66 µg/mL)	remaining at 1 h, 1 µM [4]: 99%; remaining at 1 h, 1 µM [5]: 71%
O=[N+]([O-])c1cn2c(n1)OC[C@@H](OC/C=C/c1ccc(OCc3ccccc3)cc1)C2	0.06 (≈ 0.147 µM)	0.16 (≈ 0.0652 µg/mL)	1.3 (≈ 0.53 µg/mL)	Stability [7]: < 50%
O=[N+]([O-])c1cn2c(n1)OC[C@@H](OC/C=C/c1ccc(C(F)(F)F)cn1)C2	29 (≈ 78.3 µM)	0.043 (≈ 0.0159 µg/mL)	3.8 (≈ 1.41 µg/mL)	–
O=[N+]([O-])c1cn2c(n1)OC[C@@H](OC/C=C/c1ccc(C(F)(F)F)nc1)C2	45 (≈ 122 µM)	0.15 (≈ 0.0555 µg/mL)	21 (≈ 7.78 µg/mL)	–
O=[N+]([O-])c1cn2c(n1)OC[C@@H](OCC#Cc1ccc(OC(F)(F)F)cc1)C2	0.77 (≈ 2.01 µM)	0.12 (≈ 0.046 µg/mL)	3.4 (≈ 1.3 µg/mL)	Stability [7]: < 50%
O=[N+]([O-])c1cn2c(n1)OC[C@@H](OCC#Cc1ccc(OCc3ccccc3)cc1)C2	0.43 (≈ 1.06 µM)	0.09 (≈ 0.0365 µg/mL)	3.5 (≈ 1.42 µg/mL)	Stability [7]: < 50%
O=[N+]([O-])c1cn2c(n1)OC[C@@H](OCC#Cc1ccc(C(F)(F)F)cn1)C2	8.4 (≈ 22.8 µM)	0.12 (≈ 0.0442 µg/mL)	3.3 (≈ 1.22 µg/mL)	–
O=[N+]([O-])c1cn2c(n1)OC[C@@H](OCC#Cc1ccc(C(F)(F)F)nc1)C2	11 (≈ 29.9 µM)	0.18 (≈ 0.0663 µg/mL)	8.9 (≈ 3.28 µg/mL)	–
O=[N+]([O-])c1cn2c(n1)OC[C@@H](OCCCC#Cc1ccc(OC(F)(F)F)cc1)C2	0.09 (≈ 0.219 µM)	0.05 (≈ 0.0206 µg/mL)	1.9 (≈ 0.782 µg/mL)	remaining at 1 h, 1 µM [4]: 69%; remaining at 1 h, 1 µM [5]: 24%; fold change (FC) [6]: 4.9; AUC(0-inf) [8]: 12600 ng·h/mL; Cmax [9]: 2540 ng/mL; half-life [10]: 96 min; AUC(0-inf) [11]: 7570 ng·h/mL; Cmax [12]: 2720 ng/mL; half-life [13]: 84 min; Kp [14]: 0.6; Stability [7]: < 50%
O=[N+]([O-])c1cn2c(n1)OC[C@@H](OCCCC#Cc1ccc(C(F)(F)F)cn1)C2	28 (≈ 70.6 µM)	0.19 (≈ 0.0753 µg/mL)	3.5 (≈ 1.39 µg/mL)	–

From ChEMBL document CHEMBL1833943, “Synthesis and structure-activity relationships of varied ether linker analogues of the antitubercular drug (6S)-2-nitro-6-{[4-(trifluoromethoxy)benzyl]oxy}-6,7-dihydro-5h-imidazo[2,1-b][1,3]oxazine (PA-824)” (J Med Chem, 2011)
